Results pooled from the literature.
Compare with care: the assays were run in different laboratories.
Target: Ephrin type-A receptor 3 (EPHA3, Homo sapiens, UniProt P29320)
One construct used (P29320 1-983): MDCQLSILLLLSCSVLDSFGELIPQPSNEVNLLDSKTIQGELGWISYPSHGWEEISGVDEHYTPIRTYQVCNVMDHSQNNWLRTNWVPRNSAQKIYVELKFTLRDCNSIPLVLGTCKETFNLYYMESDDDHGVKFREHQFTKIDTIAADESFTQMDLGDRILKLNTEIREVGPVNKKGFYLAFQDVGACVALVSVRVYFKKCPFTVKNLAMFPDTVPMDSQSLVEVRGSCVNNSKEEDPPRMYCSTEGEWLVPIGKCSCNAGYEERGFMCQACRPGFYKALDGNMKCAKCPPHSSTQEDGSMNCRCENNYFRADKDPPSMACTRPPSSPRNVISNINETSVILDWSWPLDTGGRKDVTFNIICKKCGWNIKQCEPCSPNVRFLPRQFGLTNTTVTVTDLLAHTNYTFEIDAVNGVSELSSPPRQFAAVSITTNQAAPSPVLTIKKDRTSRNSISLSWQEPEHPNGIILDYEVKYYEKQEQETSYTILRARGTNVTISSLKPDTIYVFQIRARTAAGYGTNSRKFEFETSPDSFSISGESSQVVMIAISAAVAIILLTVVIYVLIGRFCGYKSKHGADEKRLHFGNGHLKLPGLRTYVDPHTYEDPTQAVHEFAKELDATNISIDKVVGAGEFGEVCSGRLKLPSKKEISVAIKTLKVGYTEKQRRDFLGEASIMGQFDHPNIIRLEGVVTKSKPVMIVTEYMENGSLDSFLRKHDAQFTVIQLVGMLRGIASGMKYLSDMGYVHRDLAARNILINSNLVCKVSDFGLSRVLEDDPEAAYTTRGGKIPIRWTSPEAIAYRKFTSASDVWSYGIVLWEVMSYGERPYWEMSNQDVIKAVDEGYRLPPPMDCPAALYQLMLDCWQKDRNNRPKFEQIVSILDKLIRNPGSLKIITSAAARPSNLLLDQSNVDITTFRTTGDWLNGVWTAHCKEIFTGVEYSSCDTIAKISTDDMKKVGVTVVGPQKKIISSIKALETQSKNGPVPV

SMILES | assay | setting | quantity | result
Cc1ccc(C(=O)Nc2ccc(CN3CCN(C)CC3)c(C(F)(F)F)c2)cc1C#Cc1cnc2cccnn12 | cell-free assay | 23.5 nM | remaining signal | 7.3%
O=C(NCCCC1CCCCC1)c1ccc(CNC(=O)c2cnn(-c3ccccc3)c2C(F)(F)F)cc1 | cell-free assay, competition with immobilised ligand | 0.1 µM | remaining binding | 91%
CNC(=O)c1cc(Oc2ccc(NC(=O)Nc3ccc(Cl)c(C(F)(F)F)c3)cc2)ccn1 | enzyme activity, inhibitor | 0.3 µM | inhibition | 11%
CS(=O)(=O)CCNCc1ccc(-c2ccc3ncnc(Nc4ccc(OCc5cccc(F)c5)c(Cl)c4)c3c2)o1 | cell-free assay | 0.5 µM | remaining signal | 98.2%
CC/C(=N\NC(=O)NCc1cccc(O)c1)c1ccc(O)c(C)c1O | enzyme activity, inhibitor | 0.1 µM | inhibition | 0.6%
CCN(CC)CCNC(=O)c1c(C)[nH]c(/C=C2\C(=O)Nc3ccc(F)cc32)c1C | cell-free assay | 0.5 µM | remaining signal | 84%
COc1cccc(CNC(=O)c2nc3scc(COCc4ccc(C(=O)O)cc4)c3c(=O)[nH]2)c1 | cell-free assay, competition with immobilised ligand | 1 µM | remaining binding | 91.3%
CC(C)(C)c1nc2c(s1)c1nc(N)ncc1c1ccc(NS(=O)(=O)c3c(F)cccc3F)c(F)c12 | enzyme activity, inhibitor, radiometric | 1 µM | remaining activity | 92%
Cc1nc(N2CC[C@@H](O)C2)ncc1-c1cc(C(F)(F)F)cc2[nH]ncc12 | cell-free assay, competition with immobilised ligand | 1 µM | remaining binding | 94%
Cc1cc(NC(=O)c2cccc3cc(-c4cccc5[nH]nc(N)c45)ccc23)ccc1F | enzyme activity, inhibitor | 0.1 µM | activity vs control | 103%
CO[C@@H](C)c1c(Nc2ccc([C@@H](N(C)C(=O)C3CCS(=O)(=O)CC3)C(F)(F)F)cc2)cnc2cc(Cl)nn12 | cell-free assay, competition with immobilised ligand | 1 µM | remaining binding | 90%
Cc1cnc(NC2CCOCC2)nc1-n1cnc(C(=O)NC(CN)c2cc(F)cc(Cl)c2)c1 (centres unmarked) | enzyme activity, inhibitor, radiometric | 1 µM | remaining activity | 123%
COc1cc2ncnc(Nc3ccc(F)c(Cl)c3)c2cc1OCCCN1CCOCC1 | cell-free assay | 0.5 µM | remaining signal | 94.4%
O=C(O)[C@@H]1[C@@H](Cn2nnc3ccccc3c2=O)CC[C@H]1C(=O)c1ccc(OCCC2CCOCC2)cc1 | cell-free assay, competition with immobilised ligand | 1 µM | remaining binding | 100%
Cc1ccc(Nc2nccc(N(C)c3ccc4c(C)n(C)nc4c3)n2)cc1S(N)(=O)=O | enzyme activity, inhibitor | 0.3 µM | inhibition | 2%
CN(C)C1CCN(CC#Cc2nn(C3CCCC3)c3nc(NCc4ccccc4)ncc23)C1 (centres unmarked) | enzyme activity, inhibitor, FRET | 10 µM | inhibition | -3%
O=C1Nc2ccc(Cl)cc2C1=Cc1cc(Cl)c(O)c(Cl)c1 | cell-free assay | 0.5 µM | remaining signal | 82.5%
Cc1ccc(NC(=O)c2ccc(C)c(C(F)(F)F)c2)cc1C#Cc1nn(C2CCC(O)CC2)c2ncnc(N)c12 (centres unmarked) | cell-free assay | 10 µM | remaining signal | 3%
CSc1nc(C)c(-c2ccnc(Nc3ccc(N4CCOCC4)cc3)c2)[nH]1 | cell-free assay, inhibitor | 10 µM | inhibition | -6.3%
CCOC(=O)c1cc2cc(-c3cc(C(=O)NCc4ccc(C(=O)O)cc4)nn3C)ccc2[nH]1 | cell-free assay, competition with immobilised ligand | 0.1 µM | remaining binding | 100%
CCCS(=O)(=O)Nc1ccc(F)c(C(=O)c2c[nH]c3ncc(-c4ccc(Cl)cc4)cc23)c1F | enzyme activity, inhibitor | 1 µM | inhibition | < 10%
Cc1noc([C@H]2C[C@@H](c3ccc(C(F)(F)F)cc3)CN(C(=O)N3CCS(=O)(=O)C3)C2)n1 | cell-free assay, competition with immobilised ligand | 1 µM | remaining binding | 100%
O=C(Nc1cnn(-c2csc(C(=O)NC3COC3)c2)c1)Nc1c(F)cccc1Cl | enzyme activity, inhibitor | 5 µM | remaining activity | 96.1%
